These results are taken from ChEMBL document CHEMBL1151755, “Crystal structure of the peroxisome proliferator-activated receptor gamma (PPARgamma) ligand binding domain complexed with a novel partial agonist: a new region of the hydrophobic pocket could be exploited for drug design” (J Med Chem, 2008).

The source made the active and inactive calls. The calls are words filed in the database; no cut-off is given here.

What all share (type): cell-based
Conditions in all cases: HepG2

Test [1] addresses T1, Oxysterols receptor LXR-beta (Homo sapiens) (UniProt P55055).
T1 sequence (whole entry): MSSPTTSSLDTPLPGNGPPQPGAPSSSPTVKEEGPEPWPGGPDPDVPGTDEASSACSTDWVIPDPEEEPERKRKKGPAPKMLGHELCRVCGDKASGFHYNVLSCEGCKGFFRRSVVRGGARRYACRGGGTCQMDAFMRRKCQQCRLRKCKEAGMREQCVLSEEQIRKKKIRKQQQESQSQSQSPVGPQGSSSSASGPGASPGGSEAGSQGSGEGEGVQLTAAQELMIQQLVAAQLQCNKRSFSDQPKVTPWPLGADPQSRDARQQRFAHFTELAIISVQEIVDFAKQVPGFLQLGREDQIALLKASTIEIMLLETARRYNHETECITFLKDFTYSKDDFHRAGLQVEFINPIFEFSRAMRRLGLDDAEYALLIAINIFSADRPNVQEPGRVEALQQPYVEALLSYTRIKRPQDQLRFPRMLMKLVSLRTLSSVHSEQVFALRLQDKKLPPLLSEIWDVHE
As to the kind of experiment: Increase in transcriptional activity of LXRbeta ligand binding domain expressed in human Hep G2 cells co-transfected with Gal4-DBD by luciferase reporter gene assay. The method, boiled down:
(§1)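 HepG2 cells transfected for 4 h by calcium phosphate coprecipitation with 100 ng pGal4UAS-luciferase, 50 ng Gal4-LBD receptor vector and 300 ng CMV-β-galactosidase plasmid for normalization. Cells were washed in PBS, then refed with serum-free DMEM/F-12 containing penicillin/streptomycin and compound or 0.1% ethanol vehicle for 20 h. Luciferase read-out was normalized to β-galactosidase. Experiments were repeated at least three times.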
Background: Reporter assays use an easily measured gene product as a stand-in for the process of interest.

Test [2] has as its target T2, Peroxisome proliferator-activated receptor alpha (Mus musculus) (UniProt P23204).
T2 sequence (whole entry): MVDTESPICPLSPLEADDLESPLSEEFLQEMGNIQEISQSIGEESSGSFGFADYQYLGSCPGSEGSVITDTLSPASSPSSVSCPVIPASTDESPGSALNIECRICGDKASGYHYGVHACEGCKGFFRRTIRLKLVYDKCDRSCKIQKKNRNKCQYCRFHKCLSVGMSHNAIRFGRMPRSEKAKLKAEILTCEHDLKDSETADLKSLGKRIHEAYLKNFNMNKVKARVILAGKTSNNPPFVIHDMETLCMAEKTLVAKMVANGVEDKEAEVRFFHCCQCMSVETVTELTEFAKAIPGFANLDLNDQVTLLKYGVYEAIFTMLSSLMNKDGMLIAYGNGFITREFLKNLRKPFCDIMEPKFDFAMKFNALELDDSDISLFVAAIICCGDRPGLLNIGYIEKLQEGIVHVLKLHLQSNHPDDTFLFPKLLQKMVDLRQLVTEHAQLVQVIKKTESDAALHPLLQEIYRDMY
As to the kind of experiment: Agonist activity at mouse PPARalpha ligand binding domain expressed in human Hep G2 cells co-transfected with Gal4-DBD by luciferase reporter gene assay relative to Wy 14,643. The method, boiled down: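 HepG2 cells received the Gal4-receptor LBD construct (50 ng), pGal4UAS-luciferase (100 ng) and pCMVβ (300 ng) by calcium phosphate coprecipitation for 4 h. They were then treated in serum-free DMEM/F-12 with ligand or 0.1% ethanol for 20 h. Luciferase was normalized to β-galactosidase, and efficacy was expressed as percent of the Wy 14,643 maximum (100%). Values are mean ± SEM of 3–5 experiments in triplicate.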

For test [3], the target named is T3, Retinoic acid receptor RXR-alpha (Homo sapiens) (UniProt P19793).
T3 sequence (whole entry): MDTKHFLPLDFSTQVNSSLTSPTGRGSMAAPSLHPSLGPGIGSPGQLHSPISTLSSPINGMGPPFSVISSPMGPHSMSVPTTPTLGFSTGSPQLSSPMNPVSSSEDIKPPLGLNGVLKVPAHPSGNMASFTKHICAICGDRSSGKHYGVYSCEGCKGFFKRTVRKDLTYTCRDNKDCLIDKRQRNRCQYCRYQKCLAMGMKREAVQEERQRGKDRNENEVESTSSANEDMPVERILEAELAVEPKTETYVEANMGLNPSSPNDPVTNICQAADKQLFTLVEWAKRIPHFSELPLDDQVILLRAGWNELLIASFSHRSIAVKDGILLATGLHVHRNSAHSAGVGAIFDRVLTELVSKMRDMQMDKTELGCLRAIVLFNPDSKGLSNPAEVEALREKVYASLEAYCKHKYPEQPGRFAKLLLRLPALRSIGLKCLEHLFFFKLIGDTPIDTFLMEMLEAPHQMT
As to the kind of experiment: Increase in transcriptional activity of RXRalpha ligand binding domain expressed in human Hep G2 cells co-transfected with Gal4-DBD by luciferase reporter gene assay. A digest of the protocol:
as §1

Test [4] addresses T4, Retinoic acid receptor alpha (Homo sapiens) (UniProt P10276).
T4 sequence (whole entry): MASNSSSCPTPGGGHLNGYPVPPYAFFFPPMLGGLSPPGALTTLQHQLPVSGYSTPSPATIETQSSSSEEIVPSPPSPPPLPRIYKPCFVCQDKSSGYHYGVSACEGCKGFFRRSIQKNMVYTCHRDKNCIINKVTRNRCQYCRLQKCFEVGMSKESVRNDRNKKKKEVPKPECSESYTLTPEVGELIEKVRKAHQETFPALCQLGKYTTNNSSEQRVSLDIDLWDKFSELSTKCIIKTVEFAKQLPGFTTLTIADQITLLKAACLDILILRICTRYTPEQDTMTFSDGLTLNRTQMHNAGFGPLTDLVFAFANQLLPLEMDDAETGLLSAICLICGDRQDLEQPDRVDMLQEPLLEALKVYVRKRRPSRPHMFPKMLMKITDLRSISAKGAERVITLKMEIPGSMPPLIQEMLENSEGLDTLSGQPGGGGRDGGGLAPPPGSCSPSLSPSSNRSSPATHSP
As to the kind of experiment: Increase in transcriptional activity of RARalpha ligand binding domain expressed in human Hep G2 cells co-transfected with Gal4-DBD by luciferase reporter gene assay. A digest of the protocol:
as §1

The target in test [5] is T5, Peroxisome proliferator-activated receptor delta (Homo sapiens) (UniProt Q03181).
T5 sequence (whole entry): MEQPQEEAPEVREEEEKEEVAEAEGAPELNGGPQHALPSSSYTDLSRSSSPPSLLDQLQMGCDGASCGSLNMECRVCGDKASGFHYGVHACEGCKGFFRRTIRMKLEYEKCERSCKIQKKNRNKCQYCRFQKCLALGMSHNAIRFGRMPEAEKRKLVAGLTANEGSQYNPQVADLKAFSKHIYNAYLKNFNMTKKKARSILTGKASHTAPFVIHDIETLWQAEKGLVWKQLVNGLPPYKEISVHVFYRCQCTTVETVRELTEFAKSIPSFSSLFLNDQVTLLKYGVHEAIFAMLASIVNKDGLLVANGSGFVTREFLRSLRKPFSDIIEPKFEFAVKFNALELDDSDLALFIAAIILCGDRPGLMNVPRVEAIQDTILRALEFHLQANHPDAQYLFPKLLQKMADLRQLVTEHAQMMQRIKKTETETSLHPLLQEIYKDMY
The experiment in a line: Increase in transcriptional activity of human PPARbeta/delta ligand binding domain expressed in human Hep G2 cells co-transfected with Gal4-DBD by luciferase reporter gene assay. The method, boiled down:
as §1

For the compound `O=C(O)[C@@H](Cc1ccccc1)Oc1ccc(-c2ccccc2)cc1`, the outcome in test [1], in test [2], in test [3], in test [4] and in test [5] was inactive.
As to `O=C(O)[C@H](Cc1ccccc1)Oc1ccc(-c2ccccc2)cc1`, the outcome in test [1], in test [3], in test [4] and in test [5] was inactive. This compound returned an Efficacy in test [2] of 120%.
